# Measurements pooled from the literature.
# Read-out: enzyme activity
# Mode: inhibitor
# PDGFRA: Platelet-derived growth factor receptor alpha (PDGFRA, Homo sapiens, UniProt P16234)
# PDGFRA D842V: Platelet-derived growth factor receptor alpha (PDGFRA, Homo sapiens, UniProt P16234, D842V)
# PDGFRA V561D: Platelet-derived growth factor receptor alpha (PDGFRA, Homo sapiens, UniProt P16234, V561D)
Structure (SMILES),target,assay,setting,inhibition
O=C(CSc1nc2nccnc2c(=O)n1CCc1ccccc1)Nc1nccs1,PDGFRA,,10 µM,16%
COc1cc(-c2cc(-c3ccc(N4CCNCC4)cc3)cnc2N)cc(OC)c1OC,PDGFRA D842V,,0.1 µM,54%
COc1cc2ncnc(Nc3ccc(Oc4ccccc4)cc3C)c2cc1OC,PDGFRA V561D,,1 µM,20%
CNC(=O)c1cc2c(Oc3ccc(NC(=O)C4(C(=O)Nc5ccc(F)cc5)CC4)cc3)ccnc2cc1OC,PDGFRA D842V,radiometric,1 µM,73%
CNC(=O)c1cc(Oc2ccc(NC(=O)Nc3ccc(Cl)c(C(F)(F)F)c3)cc2)ccn1,PDGFRA V561D,,0.3 µM,99%
CNCc1ccc(-c2cc(-c3nc(-c4ccc(S(=O)(=O)C(C)C)cc4)cnc3N)on2)cc1,PDGFRA,,2 µM,9%
COc1cc2ncnc(Nc3ccc(Oc4ccccc4)c(C)c3C)c2cc1OC,PDGFRA V561D,,1 µM,7%
CC/C(=N\NC(=O)NCc1cccc(O)c1)c1ccc(O)c(C)c1O,PDGFRA,,0.1 µM,6.7%
COc1cc2nccc(Oc3ccc(NC(=O)c4c5n(n(-c6ccc(F)cc6)c4=O)CCCC5)cc3)c2cc1OC,PDGFRA,,0.1 µM,30%
CN1CC(Oc2cnc(C#N)cc2-c2ccn3nc(NC(=O)C4CC4)cc3c2)C1,PDGFRA,,1 µM,4%
